Entries after “also recorded” stand apart in the source; their conditions may differ.
System: healthy young and healthy elderly subjects
Test: Safety and tolerability
Assay type: in vivo, human
Procedure, shortened: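 Adverse events were recorded by system organ class and preferred term in the treated set. This was 84 healthy young or elderly subjects randomised 3:1 to oral drug or placebo over 14 days, across seven ascending dose groups with a safety review before each escalation. Changes were assessed against the last pre-dose baseline measurement.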

C[C@@H](Oc1ccc(S(C)(=O)=O)cc1C(=O)N1C[C@@H]2C[C@]2(c2cc(C(F)(F)F)on2)C1)C(F)(F)F [BI 425809]
intensity of treatment-emergent AEs (all dose groups): mild-to-moderate; also recorded: mild or moderate
intensity of eye disorders (both age groups): mild
subjects who reported one or more AEs (elderly subjects receiving the active drug): 88.9%
subjects with drug-related AEs (elderly subjects who received BI 425809): 77.8%
Back pain (elderly, 25 mg QD): 1 (11.1) n (%)
Constipation (elderly, 25 mg QD): 0 (–) n (%)
Dizziness (elderly, 25 mg QD): 1 (11.1) n (%)
Eye disorders (elderly, 25 mg QD): 1 (11.1) n (%)
Folliculitis (elderly, 25 mg QD): 2 (22.2) n (%)
Gastrointestinal disorders (elderly, 25 mg QD): 6 (66.7) n (%)
General disorders and administration site conditions (elderly, 25 mg QD): 2 (22.2) n (%)
Hard faeces (elderly, 25 mg QD): 2 (22.2) n (%)
Headache (elderly, 25 mg QD): 1 (11.1) n (%)
Infections and infestations (elderly, 25 mg QD): 3 (33.3) n (%)
Injury, poisoning and procedural complications (elderly, 25 mg QD): 2 (22.2) n (%)
Musculoskeletal and connective tissue disorders (elderly, 25 mg QD): 1 (11.1) n (%)
Nasopharyngitis (elderly, 25 mg QD): 1 (11.1) n (%)
Nausea (elderly, 25 mg QD): 1 (11.1) n (%)
Nervous system disorder (elderly, 25 mg QD): 2 (22.2) n (%)
Psychiatric disorders (elderly, 25 mg QD): 2 (22.2) n (%)
Subjects with AEs leading to study discontinuation (elderly, 25 mg QD): 0 (–) n (%)
Subjects with investigator-defined drug-related AEs (elderly, 25 mg QD): 6 (66.7) n (%)
Total with AEs (elderly, 25 mg QD): 8 (88.9) n (%)
Venepuncture site haematoma (elderly, 25 mg QD): 1 (11.1) n (%)
Vomiting (elderly, 25 mg QD): 1 (11.1) n (%)
Back pain (elderly, 50 mg QD): 1 (11.1) n (%)
Constipation (elderly, 50 mg QD): 4 (44.4) n (%)
Dizziness (elderly, 50 mg QD): 2 (22.2) n (%)
Eye disorders (elderly, 50 mg QD): 1 (11.1) n (%)
Folliculitis (elderly, 50 mg QD): 1 (11.1) n (%)
Gastrointestinal disorders (elderly, 50 mg QD): 5 (55.6) n (%)
General disorders and administration site conditions (elderly, 50 mg QD): 4 (44.4) n (%)
Hard faeces (elderly, 50 mg QD): 0 (–) n (%)
Headache (elderly, 50 mg QD): 1 (11.1) n (%)
Infections and infestations (elderly, 50 mg QD): 3 (33.3) n (%)
Injury, poisoning and procedural complications (elderly, 50 mg QD): 0 (–) n (%)
Musculoskeletal and connective tissue disorders (elderly, 50 mg QD): 2 (22.2) n (%)
Nasopharyngitis (elderly, 50 mg QD): 1 (11.1) n (%)
Nausea (elderly, 50 mg QD): 1 (11.1) n (%)
Nervous system disorder (elderly, 50 mg QD): 3 (33.3) n (%)
Psychiatric disorders (elderly, 50 mg QD): 2 (22.2) n (%)
Subjects with AEs leading to study discontinuation (elderly, 50 mg QD): 1 (11.1) n (%)
Subjects with investigator-defined drug-related AEs (elderly, 50 mg QD): 8 (88.9) n (%)
Total with AEs (elderly, 50 mg QD): 8 (88.9) n (%)
Venepuncture site haematoma (elderly, 50 mg QD): 4 (44.4) n (%)
Vomiting (elderly, 50 mg QD): 1 (11.1) n (%)
Back pain (elderly, Total BI n = 18): 2 (11.1) n (%)
Constipation (elderly, Total BI n = 18): 4 (22.2) n (%)
Dizziness (elderly, Total BI n = 18): 3 (16.7) n (%)
Eye disorders (elderly, Total BI n = 18): 2 (11.1) n (%)
Folliculitis (elderly, Total BI n = 18): 3 (16.7) n (%)
Gastrointestinal disorders (elderly, Total BI n = 18): 11 (61.1) n (%)
General disorders and administration site conditions (elderly, Total BI n = 18): 6 (33.3) n (%)
Hard faeces (elderly, Total BI n = 18): 2 (11.1) n (%)
Headache (elderly, Total BI n = 18): 2 (11.1) n (%)
Infections and infestations (elderly, Total BI n = 18): 6 (33.3) n (%)
Injury, poisoning and procedural complications (elderly, Total BI n = 18): 2 (11.1) n (%)
Musculoskeletal and connective tissue disorders (elderly, Total BI n = 18): 3 (16.7) n (%)
Nasopharyngitis (elderly, Total BI n = 18): 2 (11.1) n (%)
Nausea (elderly, Total BI n = 18): 2 (11.1) n (%)
Nervous system disorder (elderly, Total BI n = 18): 5 (27.8) n (%)
Psychiatric disorders (elderly, Total BI n = 18): 4 (22.2) n (%)
Subjects with AEs leading to study discontinuation (elderly, Total BI n = 18): 1 (5.6) n (%)
Subjects with investigator-defined drug-related AEs (elderly, Total BI n = 18): 14 (77.8) n (%)
Total with AEs (elderly, Total BI n = 18): 16 (88.9) n (%)
Vomiting (elderly, Total BI n = 18): 2 (11.1) n (%)
dose dependency of AEs (frequency of subjects with drug-related AE across treatment groups): no dose dependency was observed; also recorded: not dose dependent
tolerability (multiple doses 10–75 mg QD or 75 mg BID (young), 25 or 50 mg QD (elderly)): generally well tolerated
serious AEs (part 1, all dose groups): no serious adverse events occurred; also recorded: no serious AEs were reported
subjects who experienced one or more AEs (young subjects, part 1, active-treatment arm): 66.7%
subjects with drug-related AEs (young subjects, part 1, receiving BI 425809): 60.0%
Dizziness (young, part 1, 10 mg QD): 1 (11.1) n (%)
Eye disorders (young, part 1, 10 mg QD): 0 (–) n (%)
Gastrointestinal disorders (young, part 1, 10 mg QD): 0 (–) n (%)
General disorders and administration site conditions (young, part 1, 10 mg QD): 0 (–) n (%)
Headache (young, part 1, 10 mg QD): 3 (33.3) n (%)
Infections and infestations (young, part 1, 10 mg QD): 1 (11.1) n (%)
Insomnia (young, part 1, 10 mg QD): 0 (–) n (%)
Musculoskeletal and connective tissue disorders (young, part 1, 10 mg QD): 1 (11.1) n (%)
Nasopharyngitis (young, part 1, 10 mg QD): 0 (–) n (%)
Nervous system disorder (young, part 1, 10 mg QD): 4 (44.4) n (%)
Ocular discomfort (young, part 1, 10 mg QD): 0 (–) n (%)
Psychiatric disorders (young, part 1, 10 mg QD): 0 (–) n (%)
Subjects with AEs leading to study discontinuation (young, part 1, 10 mg QD): 0 (–) n (%)
Subjects with investigator-defined drug-related AEs (young, part 1, 10 mg QD): 4 (44.4) n (%)
Total with AEs (young, part 1, 10 mg QD): 5 (55.6) n (%)
Vision blurred (young, part 1, 10 mg QD): 0 (–) n (%)
Dizziness (young, part 1, 25 mg QD): 0 (–) n (%)
Eye disorders (young, part 1, 25 mg QD): 2 (22.2) n (%)

— PMC6061410 (Clinical Drug Investigation, 2018)
